Legend:
[1] = target: recombinant human HDAC 2 (Homo sapiens, UniProt Q92769); test: HDAC enzyme inhibition assay, HDAC2; type: biochemical; conditions: read-out: In vitro IC50, HD2
How it was run: (§1)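 Recombinant human enzyme incubated at 37°C for 30 min in HDAC assay buffer with 5 μg BSA and fluorogenic substrate 3 (10 μM). Double-strength developer was then added for 20 min at room temperature, and fluorescence was read at ex 360/em 460 nm. The six-point concentration series was run in duplicate. Activity was taken as (F−Fb)/(Ft−Fb), with no-inhibitor as 100% and no-enzyme as 0%, and IC50 came from a sigmoidal nonlinear fit.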

[2] = test system: contextual fear memory; test: Contextual fear conditioning, 24 hr retention; type: in vivo, Long-Evans rats; conditions: 1.2 g/kg i.p. 1 hr prior to CFC training
[3] = test system: hippocampal histone H3 and H4 acetylation; test: Brain/hippocampal histone acetylation after i.p. injection; type: in vivo, Long-Evans rats
[4] = target: recombinant human HDAC 1 (Homo sapiens, UniProt Q13547); test: HDAC enzyme inhibition assay, HDAC1; type: biochemical; conditions: read-out: In vitro IC50, HD1, NI = no inhibition up to 10 mM tested
Chain of recombinant human HDAC 1 (Q13547 whole entry): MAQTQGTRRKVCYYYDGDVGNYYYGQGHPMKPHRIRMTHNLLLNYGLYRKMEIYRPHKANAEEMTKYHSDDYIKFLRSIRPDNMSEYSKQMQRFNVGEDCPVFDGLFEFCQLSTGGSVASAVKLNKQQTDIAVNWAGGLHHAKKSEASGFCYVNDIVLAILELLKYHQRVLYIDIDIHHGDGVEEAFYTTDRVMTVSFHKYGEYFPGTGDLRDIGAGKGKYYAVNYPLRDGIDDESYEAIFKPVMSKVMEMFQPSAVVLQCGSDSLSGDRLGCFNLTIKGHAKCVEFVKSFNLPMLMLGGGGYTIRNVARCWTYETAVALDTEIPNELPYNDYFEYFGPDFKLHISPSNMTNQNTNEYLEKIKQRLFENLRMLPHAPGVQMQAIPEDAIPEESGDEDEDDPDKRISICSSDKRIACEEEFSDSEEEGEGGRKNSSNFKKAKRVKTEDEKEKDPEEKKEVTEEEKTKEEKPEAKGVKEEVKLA
How it was run: as §1

[5] = target: recombinant human HDAC 3 (Homo sapiens, UniProt O15379); test: HDAC enzyme inhibition assay, HDAC3; type: biochemical; conditions: read-out: In vitro IC50, HD3
Chain of recombinant human HDAC 3 (O15379 whole entry): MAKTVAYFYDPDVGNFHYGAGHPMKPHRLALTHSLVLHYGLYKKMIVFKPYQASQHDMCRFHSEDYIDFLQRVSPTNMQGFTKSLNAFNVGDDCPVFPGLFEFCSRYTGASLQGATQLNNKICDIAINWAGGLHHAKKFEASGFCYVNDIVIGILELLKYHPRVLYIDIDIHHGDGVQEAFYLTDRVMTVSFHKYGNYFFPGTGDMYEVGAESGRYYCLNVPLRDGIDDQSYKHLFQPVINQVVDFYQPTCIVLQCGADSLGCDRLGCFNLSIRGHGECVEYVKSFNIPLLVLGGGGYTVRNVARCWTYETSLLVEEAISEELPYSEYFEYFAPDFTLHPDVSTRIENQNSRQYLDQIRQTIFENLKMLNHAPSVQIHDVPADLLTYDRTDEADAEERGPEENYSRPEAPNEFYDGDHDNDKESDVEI
Chain of recombinant human HDAC 3 (Q9Y618 395-489 partner limits assumed): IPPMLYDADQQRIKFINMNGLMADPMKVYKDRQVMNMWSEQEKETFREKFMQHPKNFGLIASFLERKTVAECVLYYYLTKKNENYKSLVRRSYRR
How it was run: as §1

[6] = target: T1, recombinant human HDAC 8 (Homo sapiens, UniProt Q9BY41); test: HDAC enzyme inhibition assay, HDAC8; type: biochemical; conditions: read-out: In vitro IC50, HD8
T1 sequence (Q9BY41 1-377): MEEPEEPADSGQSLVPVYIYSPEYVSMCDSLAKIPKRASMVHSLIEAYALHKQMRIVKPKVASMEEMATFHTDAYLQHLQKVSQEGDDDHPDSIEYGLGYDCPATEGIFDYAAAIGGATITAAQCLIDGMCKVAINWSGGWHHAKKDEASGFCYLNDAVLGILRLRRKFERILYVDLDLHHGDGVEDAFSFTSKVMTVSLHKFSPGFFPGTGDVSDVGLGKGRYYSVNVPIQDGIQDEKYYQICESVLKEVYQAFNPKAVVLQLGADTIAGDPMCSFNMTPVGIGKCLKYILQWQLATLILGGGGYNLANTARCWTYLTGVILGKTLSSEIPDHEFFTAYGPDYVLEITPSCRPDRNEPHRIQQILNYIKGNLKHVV
How it was run: as §1

[7] = target: T2, recombinant human HDAC 11 (Homo sapiens, UniProt Q96DB2); test: HDAC enzyme inhibition assay, HDAC11; type: biochemical; conditions: read-out: In vitro IC50, HD11
T2 sequence (Q96DB2 1-347): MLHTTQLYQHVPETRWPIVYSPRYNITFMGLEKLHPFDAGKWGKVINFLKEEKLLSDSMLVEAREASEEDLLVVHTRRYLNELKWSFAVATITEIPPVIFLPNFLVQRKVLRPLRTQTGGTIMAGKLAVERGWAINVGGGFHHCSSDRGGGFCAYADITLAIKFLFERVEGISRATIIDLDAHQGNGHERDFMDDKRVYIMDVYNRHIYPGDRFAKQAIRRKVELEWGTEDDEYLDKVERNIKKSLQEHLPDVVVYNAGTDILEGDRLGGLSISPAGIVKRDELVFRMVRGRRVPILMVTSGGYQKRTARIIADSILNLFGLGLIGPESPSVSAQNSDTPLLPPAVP
How it was run: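 Recombinant human enzyme incubated for 60 min at 37°C in HDAC assay buffer containing 5 μg BSA and substrate 3 at 10 μM. Developer (double strength) was added for 20 min at room temperature, and fluorescence was read at 360/460 nm. Six concentrations were tested in duplicate. Percent activity was normalised between no-inhibitor (100%) and no-enzyme (0%) wells, and IC50 came from sigmoidal nonlinear regression.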

[8] = target: T3, recombinant human HDAC 10 (Homo sapiens, UniProt Q969S8); test: HDAC enzyme inhibition assay, HDAC10; type: biochemical; conditions: read-out: In vitro IC50, HD10
T3 sequence (Q969S8 1-669): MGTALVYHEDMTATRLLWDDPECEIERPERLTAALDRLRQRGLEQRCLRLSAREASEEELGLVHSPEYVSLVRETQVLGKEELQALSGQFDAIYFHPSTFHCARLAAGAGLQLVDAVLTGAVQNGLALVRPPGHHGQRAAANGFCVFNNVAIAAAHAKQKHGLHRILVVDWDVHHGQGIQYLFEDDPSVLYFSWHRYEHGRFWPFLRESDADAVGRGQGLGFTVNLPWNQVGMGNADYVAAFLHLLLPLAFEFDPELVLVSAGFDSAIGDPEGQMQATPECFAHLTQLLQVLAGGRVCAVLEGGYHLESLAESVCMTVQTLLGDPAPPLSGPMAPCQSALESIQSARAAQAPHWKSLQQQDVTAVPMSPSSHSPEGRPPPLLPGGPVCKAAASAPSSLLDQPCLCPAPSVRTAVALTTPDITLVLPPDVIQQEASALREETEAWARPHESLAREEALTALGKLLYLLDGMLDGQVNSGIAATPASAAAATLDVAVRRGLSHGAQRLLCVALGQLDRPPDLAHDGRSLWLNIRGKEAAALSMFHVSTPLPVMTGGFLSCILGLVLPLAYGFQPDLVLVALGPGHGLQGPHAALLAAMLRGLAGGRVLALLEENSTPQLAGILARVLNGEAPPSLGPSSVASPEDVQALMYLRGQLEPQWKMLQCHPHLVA
How it was run: as §1

Chain of recombinant human HDAC 2 (Q92769 whole entry): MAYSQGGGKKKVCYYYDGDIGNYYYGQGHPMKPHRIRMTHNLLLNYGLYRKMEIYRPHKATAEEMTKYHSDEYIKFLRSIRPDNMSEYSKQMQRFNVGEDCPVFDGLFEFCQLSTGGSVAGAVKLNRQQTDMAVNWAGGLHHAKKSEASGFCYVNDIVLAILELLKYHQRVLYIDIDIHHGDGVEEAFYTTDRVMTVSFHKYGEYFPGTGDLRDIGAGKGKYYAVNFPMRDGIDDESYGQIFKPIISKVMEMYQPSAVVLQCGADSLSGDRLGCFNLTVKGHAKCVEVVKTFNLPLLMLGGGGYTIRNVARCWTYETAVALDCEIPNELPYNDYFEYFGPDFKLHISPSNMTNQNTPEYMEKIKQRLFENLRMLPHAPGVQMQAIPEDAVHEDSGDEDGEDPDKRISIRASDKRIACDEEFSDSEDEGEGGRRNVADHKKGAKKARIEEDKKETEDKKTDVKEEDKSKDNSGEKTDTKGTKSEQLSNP

CCCC(=O)[O-].[Na+] [NaB, sodium butyrate]
IC50 [1]: 118 µM | mean freezing at 24 hr retention test [2]: 12.73 s | retention of contextual fear memory at 24 hr [2]: failed to enhance retention | histone H3 and H4 acetylation in whole hippocampus, 30 min ([3]; 30 min after 1.2 g/kg i.p.): increasing at 30 min relative to vehicle | histone H3 and H4 acetylation in whole hippocampus, 60 min ([3]; 60 min after 1.2 g/kg i.p.): returning to baseline levels | IC50 [4]: 330 µM | IC50 [5]: 126 µM | IC50 [6]: 611 µM | IC50 [7]: 565 µM | IC50 [8]: 543 µM

Source: publication PMC4107104 (Hippocampus, 2014)
